Assay results reported in PubChem BioAssay.
Records with an inconclusive call do not appear.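 How the source made its calls, unless noted: active means cell viability at or below a set limit in both duplicate runs, the limit being the all-compound median minus 4 SD (cut at about 23% in these data, passing the limit was not always enough); inconclusive means no clear call, values can overlap the other calls; inactive means the rest.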

What was measured:
[1] = S. cerevisiae growth inhibition in permissive medium (OD615), pilot counter-assay for S. cerevisiae lifespan shortening project, permissive growth control (AID 705;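 active means growth inhibition above 25% in both replicates, a cutoff set 3 SD above the mean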); conditions: OD615, 24 h, at 10 µM, hits give high values
Outline: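 Timing: 24 h exposure, 30 °C / Material: Saccharomyces cerevisiae strain carrying genetically modified DeaD replicative-lifespan system / Signal: OD at 615 nm / Compound: 10 µM single dose, 0.25% DMSO / Medium: SC raffinose/galactose permissive medium / Evaluation: reduction in yeast growth (OD615)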

[2] = S. cerevisiae growth inhibition in restrictive medium, OD615, pilot screen, restrictive growth control, yeast lifespan reduction project (AID 706;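 active means growth inhibition above a set limit, 3 SD over mean compound inhibition, in both replicates, cut at about 43% in these data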;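 further: modified DeaD lifespan yeast strain shifted to restrictive glucose medium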); conditions: OD615, 48 h, at 10 µM, hits give high values
Outline: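 System: Engineered S. cerevisiae DeaD strain | Detection: OD615 | Buffer or medium: CSMM-D glucose medium | Doses: 10 µM compound, 0.25% DMSO | Timing: 4 h pre-growth plus 48 h compound exposure, 30 °C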

[3] = doxorubicin toxicity protection in MRP-1 cells – H69AR cells, CellTiter-Glo, duplicate, MRP-1 activator project, pilot screen (AID 807;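 active means viability increase at or above a cutoff of the median across tested compounds plus 3 SD, cut at about 8.5% in these data, passing the limit was not always enough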;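 further: compound pretreatment 18-22 h then 72 h combined with doxorubicin; 0% = doxorubicin alone and 100% = vehicle without doxorubicin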); conditions: H69AR viability with doxorubicin, CellTiter-Glo luminescence; at 10 µM; hits give high values
[4] = viability of HCT116 without oncogenic beta-catenin – human colon tumor cells, pilot screen (AID 823); conditions: HCT116 beta-catenin knockout viability, CellTiter-Glo, 60 h; at 10 µM; hits give low values;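 further: 0% = wells killed by 20 µM Hyamine and 100% = untreated DMSO cell wells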
[5] = viability of PTEN-null HCT116 cells – cell-based, HCT116 clonal line, CellTiter-Glo, pilot screen (AID 824;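 active means viability at or below 27.92% in each of two runs, the all-compound median minus 4 SD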;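 further: 0% = 20 µM Hyamine control and 100% = vehicle cell control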); conditions: HCT116 PTEN-deleted viability, 60 h, at 10 µM, hits give low values
[6] = RAM pathway blockade in budding yeast – dse1pr::URA3 reporter, 5-FOA selection, pilot screen (AID 869;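 active means inhibition over a set limit, the all-compound mean plus 3 SD, in both replicate runs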;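 further: 0% = DMSO wells with no growth and 100% = 10 µM 1-NA-PP1 with full growth; RAM network block rescues cells from 5-FOA so hits raise OD615 growth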); conditions: S. cerevisiae dse1pr::URA3 5-FOA growth, OD615, 2 d; at 10 µM; hits give high values; strain carries analog-sensitive mutant Cbk1 kinase
[7] = RAM signaling pathway blockade in yeast – S. cerevisiae, Pdr1DBD-CYC8 efflux-inhibited sensitized strain, primary screen (AID 1298;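 active means RAM network inhibition above 8.4% in each of two replicates, 3 SD over the compound average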;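 further: 0% = DMSO untreated cells without growth and 100% = 10 µM 1-NA-PP1 full growth; higher means more yeast growth rescued from 5-FOA killing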); conditions: S. cerevisiae cbk1-as DSE1-URA3 strain, 5-FOA growth OD615, 2 d; at 50 µM; hits give high values

CC12C(=O)N(c3cccc4cccnc34)C(=O)C1C1C=CC2C1 (stereo not drawn)
inactive: growth inhibition [1] -7.71% | growth inhibition [2] 2.71% | viability increase [3] -1.54% | viability [4] 103% | viability [5] 102% | inhibition [6] 0.395% | RAM network inhibition [7] 1.05%

CCOC(=O)c1cnc2c(C)cccc2c1NCc1ccco1
inactive: growth inhibition [1] -10.5% | growth inhibition [2] -9.38% | viability increase [3] -4.61% | viability [4] 82.5% | viability [5] 79% | inhibition [6] 1.28% | RAM network inhibition [7] -0.77%

COc1ccc(N2C(=O)C3CCCN3C2c2cccc(OC)c2)cc1 (stereo not drawn)
inactive: growth inhibition [1] 2.15% | growth inhibition [2] -0.935% | viability increase [3] -1.99% | viability [4] 98.9% | viability [5] 104% | inhibition [6] 1.75% | RAM network inhibition [7] -1.67%

COC(=O)CN(c1ccc(C(C)C)cc1)S(=O)(=O)c1c(C)[nH]c(=O)[nH]c1=O
inactive: growth inhibition [1] -0.6% | growth inhibition [2] 11.3% | viability increase [3] -2.38% | viability [4] 88.8% | viability [5] 94.6% | inhibition [6] 2.21% | RAM network inhibition [7] 2.71%

C=CCN(C(=O)CN1CCOCC1)c1nc(C)c(-c2ccccc2)s1
inactive: growth inhibition [1] -16.4% | growth inhibition [2] -12.9% | viability increase [3] -3.35% | viability [4] 91.9% | viability [5] 87.4% | inhibition [6] -0.245% | RAM network inhibition [7] 0.88%

COCCNC(=O)CN1CCOc2ccccc21
inactive: growth inhibition [1] -22.5% | growth inhibition [2] 14.5% | viability increase [3] -4.65% | viability [4] 94.6% | viability [5] 102% | inhibition [6] 0.98% | RAM network inhibition [7] 3.11%

CCCCC(=O)Nc1ncc2c(n1)CC(C)(C)CC2=O
inactive: growth inhibition [1] -7.95% | growth inhibition [2] -5.04% | viability increase [3] -2.35% | viability [4] 96.1% | viability [5] 98.2% | inhibition [6] 2.94% | RAM network inhibition [7] 1.03%

Cc1ccccc1NC(=O)CN1C(=O)COc2ccc(Cl)cc21
inactive: growth inhibition [1] -14.1% | growth inhibition [2] -18% | viability increase [3] 1.63% | viability [4] 95% | viability [5] 87.9% | inhibition [6] 0.995% | RAM network inhibition [7] 4.92%

CCSc1nnc(NC(=O)CSc2nc3c(c(=O)n2-c2ccccc2)SCC3)s1
inactive: growth inhibition [1] -6.26% | growth inhibition [2] -2.77% | viability increase [3] -1.11% | viability [4] 100% | viability [5] 103% | inhibition [6] 2.82% | RAM network inhibition [7] 4.35%

O=C(NCCCN1CCOCC1)c1ccc(CS(=O)(=O)c2ccc(Br)cc2)o1
inactive: growth inhibition [1] -9.31% | growth inhibition [2] -11% | viability increase [3] -0.56% | viability [4] 99.8% | viability [5] 96.2% | inhibition [6] 2.23% | RAM network inhibition [7] 3.6%

CCN1CCCC1CNC(=O)C1c2ccccc2C(=O)N(CCOC)C1c1ccc(F)cc1 (stereo not drawn)
inactive: growth inhibition [1] -3.19% | growth inhibition [2] -18.9% | viability increase [3] -1.76% | viability [4] 95.6% | viability [5] 98.1% | inhibition [6] 1.17% | RAM network inhibition [7] 7.82%

CCC(CO)Nc1ncnc2c1cnn2-c1ccc(OC)cc1 (stereo not drawn)
inactive: growth inhibition [1] -7.48% | growth inhibition [2] -7.47% | viability increase [3] 0.37% | viability [4] 104% | viability [5] 101% | inhibition [6] 2.01% | RAM network inhibition [7] -1.98%

Cc1cc(Nc2ccc(Br)cc2)n2nc(C)nc2n1
inactive: growth inhibition [1] -14% | growth inhibition [2] -2.33% | viability increase [3] -2.63% | viability [4] 96.2% | viability [5] 88.3% | inhibition [6] 2.85% | RAM network inhibition [7] 4.46%

Cc1ccc(NC(=O)NCCN2C(=O)C3C4C=CC(C4)C3C2=O)cc1 (stereo not drawn)
inactive: growth inhibition [1] -8.32% | growth inhibition [2] 10.9% | viability increase [3] -0.07% | viability [4] 98% | viability [5] 102% | inhibition [6] 0.865% | RAM network inhibition [7] 1.04%

CCOC(=O)N1CCC(N2CC34C=CC(O3)C(C(=O)Nc3ccc(OCC)cc3)C4C2=O)CC1 (stereo not drawn)
inactive: growth inhibition [1] 0.885% | growth inhibition [2] 0.91% | viability increase [3] 2.9% | viability [4] 108% | viability [5] 112% | inhibition [6] 0.595% | RAM network inhibition [7] 3.14%

Cc1cc(C(F)(F)F)n2ncc(C(=O)O)c2n1
inactive: growth inhibition [1] 2.26% | growth inhibition [2] 0.105% | viability increase [3] -0.34% | viability [4] 98.3% | viability [5] 91% | inhibition [6] -0.025% | RAM network inhibition [7] 0.78%

Cc1cc(C)n(Cc2ccccc2F)c(=O)c1C#N
inactive: growth inhibition [1] -7.71% | growth inhibition [2] -16.5% | viability increase [3] -1.4% | viability [4] 105% | viability [5] 96.9% | inhibition [6] 0.375% | RAM network inhibition [7] 4.95%

O=C1CNC(=O)/C1=C\N1CCN(C(c2ccccc2)c2ccccc2)CC1
inactive: growth inhibition [1] 5.72% | growth inhibition [2] 9.98% | viability increase [3] -2.16% | viability [4] 99.2% | viability [5] 101% | inhibition [6] 2.48% | RAM network inhibition [7] 1.6%

O=C(NCC1OCCc2ccccc21)c1ccco1 (stereo not drawn)
inactive: growth inhibition [1] -13.7% | growth inhibition [2] -8.18% | viability increase [3] -3.72% | viability [4] 94.5% | viability [5] 96.5% | inhibition [6] 1.16% | RAM network inhibition [7] 6.11%

COC(=O)c1c(NC(=O)C2CC2)sc2c1CCN(C(C)=O)C2
inactive: growth inhibition [1] -10.8% | growth inhibition [2] -31.3% | viability increase [3] -0.44% | viability [4] 105% | viability [5] 91.6% | inhibition [6] 1.98% | RAM network inhibition [7] -1.38%

COCCn1c(SCC(=O)OCc2ccccc2)nc2c1c(=O)[nH]c(=O)n2C
inactive: growth inhibition [1] 4.3% | growth inhibition [2] 1.99% | viability increase [3] 1.83% | viability [4] 98.6% | viability [5] 105% | inhibition [6] 0.815% | RAM network inhibition [7] 5.05%

COc1ccc(NC(=O)Cc2nc3ccccc3[nH]2)cc1
inactive: growth inhibition [1] 0.43% | growth inhibition [2] 6.96% | viability increase [3] -1.06% | viability [4] 58.9% | viability [5] 92.5% | inhibition [6] 0.695% | RAM network inhibition [7] -1.49%

Cn1c(NC(=O)C2CCCO2)cc(=O)n(C)c1=O (stereo not drawn)
inactive: growth inhibition [1] 0.76% | growth inhibition [2] 1.36% | viability increase [3] -0.7% | viability [4] 103% | viability [5] 99.8% | inhibition [6] 0.565% | RAM network inhibition [7] -0.47%

CC1=C(C(=O)OC2CCCCCCC2)C(c2cccc(O)c2)NC(=O)N1 (stereo not drawn)
inactive: growth inhibition [1] -1.81% | growth inhibition [2] 0.17% | viability increase [3] 4.53% | viability [4] 65.2% | viability [5] 65.6% | inhibition [6] 0.63% | RAM network inhibition [7] 0.89%
